ChEMBL document CHEMBL4513216, “Probing the Open Global Health Chemical Diversity Library for Multistage-Active Starting Points for Next-Generation Antimalarials” (ACS Infect Dis, 2020)

Test: Toxicity liver stage against HepG2, at 10uM
Type: cell-based
Design: test concentration 10 uM, cell line HepG2-A16-CD81EGFP
Conditions: human, HepG2-A16-CD81EGFP cells; read-out: INHIBITION
How it was run: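 Uninfected HepG2-A16-CD81EGFP cells, 3 × 10^3 per well, 1536-well, plated on prespotted compound at 10 μM final, parasite-free screening media added to match infected plates; puromycin 10 μM positive, DMSO 0.5% negative; run in parallel with 48 h PbLuc assay at 37 °C, 5% CO2; viability by CellTiter-Glo luminescence, normalized to controls.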

Row | Compound | cytotoxicity at 10 µM [%]
1 | CC(C)N1C[C@H](O)C[C@H]1c1nc(-c2ccc(OC(F)(F)F)cc2)no1 | -3.72
2 | CCC(CC)C(=O)N1CCN(Cc2cc(=O)c3ccccc3[nH]2)CC1 | -9.55
3 | COc1cccc2ccn(CC(=O)NC(C)C)c12 | -37
4 | COCc1nnc(NC(=O)CN2C(=O)c3ccccc3NC2C(C)C)s1 (stereo not given) | -4.19
5 | CNc1c(NCc2ccco2)c(=O)c1=O | -10.6
6 | O=C(NCc1ccc2c(c1)OCO2)c1ccc(N2CCCCC2)nn1 | -9.7
7 | CN1C(=O)CCCC12CCCN(C(=O)c1cc(F)cc(F)c1)C2 (stereo not given) | -1.54
8 | CCc1ccc(CN2CCc3[nH]nc(C(=O)N4CCNC(=O)C4)c3C2)o1 | 17.5
9 | Cc1noc(-c2ccc(-n3ncc(C(=O)O)c3C)nc2)n1 | 0.748
10 | CC1=Nc2c(c(O)nn2C(C)C)C(c2cn(C)nc2C)S1 (stereo not given) | -3.53
11 | O=C(Cn1nc2c(cc1=O)CSCC2)NC(Cc1ccccc1)C(=O)O (stereo not given) | -10.1
12 | CS(=O)(=O)NC[C@@H]1OC[C@H]2CN(C(=O)c3ccc[nH]3)CC[C@H]21 | 0.253
13 | CCN1CCC2(CC1)NC(=O)c1cc(Br)ccc1-n1nnnc12 | 1.47
14 | CC(C)n1cc(S(=O)(=O)N2CCCCCC2)cn1 | 10
15 | CCc1nc(NCC(=O)N2CCOCC2)c2c(n1)c(C)nn2CC | 7.05
16 | CCCc1nc(N2CCN(CC)CC2)c2c(n1)c(C)nn2CC | -9.41
17 | CN1CCCC1CCNC(=O)c1ccccc1-n1cnc(CN)c1 (stereo not given) | 8.6
18 | CN(C)c1cc(C2CCCN2)ccn1 (stereo not given) | 5.8
19 | CNc1ncccc1CN1CCN(C)CC(C(N)=O)C1 (stereo not given) | 0.106
20 | CC(=O)N1CCCC(c2nnc3n2CCN(C(=O)C2CCCCC2)C3)C1 (stereo not given) | 0.685
21 | Cc1cc2nccc(C3CCCN(C(=O)c4cnccn4)C3)n2n1 (stereo not given) | 10.5
22 | Cc1nc(N(C)C)cc(C2(C)CCNCC2)n1 | -6.07

Row | Compound | cytotoxicity at 10 µM [%]
23 | CC1CCc2nc(NS(=O)(=O)c3cnn(C)c3)sc2C1 (stereo not given) | -0.842
24 | CCC(Sc1ncc(CO)n1C)c1ccccc1 (stereo not given) | -45.3
25 | Cc1ccc(C)c(-n2ncc(NC(=O)NC3(C)CCOC3)c2C)c1 (stereo not given) | -41.6
26 | CCCn1ccnc1-c1cccc(NC2CCOC2)c1 (stereo not given) | -3.1
27 | O=S(=O)(N1CCCC1)N1CCN(CC2CCCO2)CC1 (stereo not given) | -0.185
28 | CCc1ocnc1C(=O)N1CCOC(c2nc(C(C)C)n[nH]2)C1 (stereo not given) | 7.43
29 | Cc1cc(NC(=O)N2CCOCC2)nn1-c1ccccc1Cl | 11.1
30 | O=C(NCC1CCC1)c1cccc(CN2CCS(=O)(=O)CC2)c1 | -7.89
31 | CCSc1cc(C(=O)NC2CCN(C(=O)c3ccccc3)CC2)ccn1 | 13.5
32 | CCNC(=O)NC(C)c1nc(-c2ccc(Br)cc2)no1 (stereo not given) | 14.7
33 | CCCc1nc(C)c(C(=O)NCC2CCN(C3CC3)C2)s1 (stereo not given) | -9.34
34 | CC(=O)N1CCCN(Cc2cc(F)cc(Br)c2)CC1 | 7.72
35 | CN(C(=O)CN1CCC(c2cc3ccccc3[nH]2)CC1)C1CC1 | 1.95
36 | CNS(=O)(=O)CC(=O)NC(C)Cc1ccccc1Br (stereo not given) | 13.7
37 | CCN(Cc1noc(C2CC2)n1)Cc1ccc(C#N)cc1F | -1.74
38 | CN(CC(=O)c1ccc2[nH]c(=O)[nH]c2c1)Cc1ccc2c(c1)OCO2 | 5.34
39 | COCCN1CCCN(C(=O)c2oc(C)nc2C)CC1 | 2.04
40 | COCCCN(Cc1ccccc1Cl)C1CCS(=O)(=O)C1 (stereo not given) | 17.1
41 | N#Cc1cccc(CN(CCO)Cc2ccsc2)c1 | 19.6
42 | COc1ccc(C(CO)NC(=O)Nc2cccnc2)cc1 (stereo not given) | -15.7
43 | Cc1ncc(CNC(=O)Nc2cc(C(F)(F)F)c[nH]c2=O)s1 | -10.2
44 | Cn1ncc2c1C(COCC1CC1)CN(S(C)(=O)=O)C2 (stereo not given) | -73.6

Row | Compound | cytotoxicity at 10 µM [%]
45 | N#Cc1cccc(N2CC3(CCN(C(=O)NC4CC4)C3)CC2=O)c1 (stereo not given) | -0.987
46 | CN(C)CC(=O)N1CCc2onc(Cn3cccn3)c2C1 | -3.83
47 | CN1CCC2(CC1)CN(C(=O)c1cccnc1)Cc1ccccc12 | -66.2
48 | O=C1CC(c2cccnc2)C2(CCN(C(=O)c3ccncc3)CC2)N1 (stereo not given) | -6.64
49 | Cn1cc(CN2C[C@@H]3[C@@H](C2)OCC(=O)N3Cc2ccncc2)cn1 | -7.9
50 | COCC(NC(=O)c1cn2ccsc2n1)c1ccnn1C (stereo not given) | -47.8
51 | Cc1nccn1CCC1CCCCN1Cc1cnc(N(C)C)nc1 (stereo not given) | 1.45
52 | Fc1cccc(-c2noc3c2CN(Cc2cncn2C2CC2)CC3)c1 | -1.24
53 | NC(=O)COc1ccc(CN2CCNC(C(=O)NC3CC3)C2)cc1Cl (stereo not given) | 0.887
54 | Cc1ccc2nc(C)c(C)c(C(=O)N3CCC4(CCO4)CC3)c2c1 | 0.707
55 | CC(C)c1nccn1C(C)C(=O)NCc1noc(Cc2cccs2)n1 (stereo not given) | -4.91
56 | Cc1cccc2nc(C(=O)N3CCC4(CCC(=O)N(C)C4)CC3)c(F)n12 | -0.103
57 | N#Cc1ccc(C(=O)N2CCCC3(C=Cc4ccccc4O3)CC2)cn1 (stereo not given) | 11.8
58 | Cc1cc(C(=O)N2CCCC(C(=O)c3cccs3)C2)c(=O)[nH]c1C (stereo not given) | -7.01
59 | Cc1cccc(-n2ncc3c2CCCC3NCc2cnn(C)c2C)c1C (stereo not given) | 13.8
60 | Cc1ccc(-c2ccnc(N[C@H]3COC[C@@H]3N3CCCC3)n2)c(C)n1 | -1.45
61 | Cc1ccc(C)c(-n2cc(CN3CCOCC3)c(-c3ccccc3)n2)c1 | 13.1
62 | CCc1nc(N2CCCN(c3ncccn3)CC2)c2cnn(C)c2n1 | 2.22
63 | CS(=O)(=O)N1CCCC1C(=O)Nc1cnc2n1CCCC2 (stereo not given) | 2.72
64 | CCN1CCN(C(=O)CCC2CCN(C(=O)CCSC)CC2)CC1 | -1.56
65 | COc1ncccc1CN1CCc2[nH]cnc2C1CCSC (stereo not given) | -13.7
66 | COCCN1CC(c2nc(CC3CCN(C)CC3)no2)CCC1=O (stereo not given) | 2.06

Row | Compound | cytotoxicity at 10 µM [%]
67 | COc1nccc(N2CCN(Cc3ccc(C)cc3)C(=O)C2)c1C#N | -16.5
68 | O=C1N(Cc2ccccc2F)CCCC12CCN(C1CCSCC1)C2 (stereo not given) | 0.0366
69 | Clc1ccccc1C1(c2ccnc(-c3ncccn3)n2)CCNCC1 | -6.28
70 | COCc1noc(-c2ccc(N(C)Cc3cc(C)no3)nc2)n1 | -17.2
71 | O=C(c1cccn1Cc1cccs1)N1CCN2CCCCC2C1 (stereo not given) | -7.42
72 | OCCN1CCN(Cc2coc(-c3cccc(Cl)c3)n2)CC1 | -21.6
73 | O=C(NCC1CCOC1)N1CCN(Cc2ccc3c(c2)OCO3)CC1 (stereo not given) | -4.33
74 | CC(C)c1ncc2c(n1)CN(Cc1nc(-c3ccsc3)no1)CC2 | 2.05
75 | O=C(NCc1cc[nH]n1)N1CCN(c2ncccn2)CC1 | -3.29
76 | CCCc1n[nH]c(C2CN(C(=O)c3cccc4[nH]ncc34)CCO2)n1 (stereo not given) | -2.87
77 | O=C1NCCN1C1CCN(Cc2coc(-c3ccccc3)n2)CC1 | -1.54
78 | c1ccc(-n2nc(CNC3CCc4ncnn4C3)c3c2CCC3)cc1 (stereo not given) | -12.9
79 | CN1CCOC(CNC(=O)COc2ccc(F)cc2F)C1 (stereo not given) | -5.51
80 | Cc1nc(C)n(CC2CCCN(CC(=O)Nc3nnc(C)s3)C2)n1 (stereo not given) | -18.9
81 | c1cncc(CNC2CCc3ncnn3C2)c1 (stereo not given) | -7.91
82 | CC(C)c1nnc(CN2CCN(C(C)c3nc(C4CC4)no3)CC2)o1 (stereo not given) | 3.48
83 | CN(Cc1nc2ccccc2n1C)CC1CCCN1c1cccnn1 (stereo not given) | -4.41
84 | COc1cccc(-c2nc(CNCCCn3cccn3)cs2)c1 | -19.7
85 | CCc1ncc(C(=O)N2CCCCC2Cn2cccn2)s1 (stereo not given) | -2.48
86 | CC(C)c1nn(C)c(N2CCOCC2)c1CNCC(=O)N(C)C | -4.3
87 | CCN(CC)C(=O)C(c1ccccc1)N1CCn2c(C)nnc2C1 (stereo not given) | 5.57
88 | O=C(CCc1cnn(-c2ccccc2)c1)N1CCCC(n2cccn2)C1 (stereo not given) | 2.1

Row | Compound | cytotoxicity at 10 µM [%]
89 | O=C(CN1CCC(c2ccnn2CCO)CC1)NCC1CC1 | -3.25
90 | CCn1ccnc1CN1CCOC(CNc2cccnn2)C1 (stereo not given) | 0.762
91 | CC(c1cccc(S(N)(=O)=O)c1)N(C)CCc1ccccc1 (stereo not given) | -12
92 | Cc1ccccc1OC1CCN(CC(=O)Nc2cnn(C)c2C)CC1 | -8.09
93 | CC(C)NC(=O)[C@@]12CCO[C@@H]1CCN(Cc1ccc3c(c1)OCO3)C2 | -1.34
94 | O=C(CC1CC1)NCc1cn2c(n1)CN(Cc1nccs1)CC2 | -74.1
95 | CN(C)Cc1cc(=O)n2c(n1)CN(C(=O)Cc1ccsc1)CCC2 | -4.43
96 | Cn1cc(CN2CCn3cc(CNC(=O)CC4CC4)nc3C2)cn1 | -83.3
97 | Cc1oncc1C(=O)N1CC[C@H]2[C@H](C[C@@H](CN(C)C)N2CC2CC2)C1 | 2.84
98 | CCOCC1CN(S(=O)(=O)N(C)C)Cc2cnn(C)c21 (stereo not given) | -4.2
99 | CN(C)C(=O)c1cnc2n1CCN(Cc1cccc(C#N)c1)C2 | -77.3
100 | Cc1cc(CN2C[C@@H]3COC[C@@H](C(=O)N4CCCCO4)[C@@H]3C2)oc1C | -72.8
101 | CN(Cc1ccco1)[C@@H]1CN(CC2CCOCC2)[C@@H]2CCCO[C@H]12 | -76.4
102 | CC1c2ncc(CN3CCN(C)CC3)n2CCN1Cc1cnn(C)c1 (stereo not given) | 7.77
103 | O=C1CC(c2ccncc2)C2(CCN(C(=O)NC3CC3)CC2)N1 (stereo not given) | -3.46
104 | CN(C)C(=O)CN1C(=O)CCC12CCN(Cc1cccn1C)CC2 | 6.45
105 | C[C@@H](N)C(=O)N1CC2(CCNCC2)c2cc(Cl)ccc21 | -2.42
106 | Cc1ccoc1C(=O)N1C[C@H](OCc2cccnc2)[C@H]2OCCC[C@H]21 | -5.28
107 | CN(C)CCOCC1CN(Cc2cccs2)Cc2ccnn2C1 (stereo not given) | -0.903
108 | c1cnc(N2CCO[C@@H]3CN(Cc4ccoc4)C[C@@H]3C2)nc1 | -1.36
109 | O=C(Cc1ccncc1)N1C[C@@H]2CC[C@H]1CN(Cc1cccnc1)C2 | 2.89
110 | CC(=O)Nc1ccsc1C(=O)N1CC[C@H]2CC[C@@H](C1)N2C | -1.47
